Reference: article PMC5644278 (Alzheimer's & Dementia : Translational Research & Clinical …, 2016)

Experiments:
Type in all cases: in vivo, human
[1] = tested on: healthy male subjects; test: Treatment emergent adverse events, single dose study; settings: galantamine 16 mg oral
[2] = tested on: healthy male subjects; test: VAS nausea, single dose; settings: healthy elderly males
[3] = tested on: healthy male subjects; test: NeuroCart test battery, overall pharmacodynamic effects; settings: galantamine 16 mg oral; healthy elderly males
Method in brief: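 Double-blind study in healthy nonsmoking elderly men (cohorts 3–4, 12 on active drug). A single oral 16 mg dose was given at the same time as the other cohort treatments, with elderly double-placebo controls. Battery: N-back, Stroop, adaptive tracking, Bond–Lader VAS, pharmaco-EEG, eye movements, pupil size, body sway, face encoding/recognition and VVLT. Two baseline runs, then 1–6, 8 and 10 h post-dose. VVLT ran at 1 h 30 min only; face recognition predose and at 1 h 45 min. Analysis by mixed-model ANOVA with fixed factor treatment.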

[4] = Plasma pharmacokinetics after single intranasal dose of Gln-1062; settings: for half-life / AUC(0-inf) / Cmax: male, human, inhaled or intranasal

In the case of `COc1ccc2c3c1O[C@H]1C[C@@H](O)C=C[C@@]31CCN(C)C2` [galantamine], the “Cold sweat or hyperhidrosis, incidence” value [1] is reported as 33.3%, the “Nausea, incidence” value ([1]; healthy elderly males) is reported as 33.3% and the “Diarrhea, incidence” value ([1]; healthy elderly subjects) is reported as 8.3%. For the same compound, the “Vomiting, incidence” value ([1]; healthy elderly subjects) was 41.7%, the “peak of nausea (VAS nausea), time after administration” value [2] was 2 h and the “pharmacodynamic effects compared with placebo” value [3] was “did not induce any measurable pharmacodynamic effects”. It also gave a half-life [4] of about 10 h, an AUC(0-inf) ([4]; 5.5 mg) of 268 ng·h/mL and a Cmax ([4]; 5.5 mg) of 17.6 ng/mL. The half-life ([4]; 5.5 mg) was 9.85 h, the AUC(0-inf) ([4]; 11 mg) was 367 ng·h/mL and the Cmax ([4]; 11 mg) was 27.7 ng/mL. For the same compound, the half-life ([4]; 11 mg) was 7.94 h, the AUC(0-inf) ([4]; 22 mg) was 799 ng·h/mL and the Cmax ([4]; 22 mg) was 46.5 ng/mL. The half-life ([4]; 22 mg) was 8.71 h, the AUC(0-inf) ([4]; 33 mg) was 1190 ng·h/mL and the Cmax ([4]; 33 mg) was 76.1 ng/mL. It also gave a half-life ([4]; 33 mg) of 9.24 h, an AUC(0-inf) ([4]; 44 mg) of 1530 ng·h/mL and a Cmax ([4]; 44 mg) of 74.7 ng/mL. For the same compound, the half-life ([4]; 44 mg) was 11.1 h and the “Tmax for galantamine after administration of Gln-1062” value ([4]; over the Gln-1062 intranasal dose levels) was 2.3 to 4.7 h.
